Series [1] deals with LNCaP. The experiment in a line: Cellular uptake in proliferating human LNCAP cells expressing androgen receptor assessed as [125I]UdR retention per cell at 1 to 4 uCi/mL after 24 hrs by gamma counting. The format is ADME, cell-based. The essentials:
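Proliferating LNCaP monolayers exposed 24 h to a range of radioligand concentrations; whole-cell uptake measured.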

Series [2] is described as follows: Stability in rabbit serum assessed as half life at 10 to 20 uCi/mL by reversed phase HPLC analysis. Type of series: ADME, cell-free, Oryctolagus cuniculus. The essentials:
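The compound was incubated with rabbit or human serum at ambient temperature, and aliquots were taken at 1, 5 and 24 h. Aliquots were run on size-exclusion HPLC (TSK3000; 0.1 M potassium phosphate/0.1 M Na2SO4, pH 6.8, then an acetonitrile gradient). Extracts were run on C18 reversed-phase HPLC (water/acetonitrile with 0.07% TFA). Half-lives came from a monoexponential fit.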

A short description of series [3]: Ratio of drug level in tumor to kidney in athymic NCr mouse xenografted with human OVCAR-3 cells at 180 uCi, ip administered 9 days after tumor implantation as six fractionated doses every 4 days measured after 24 hrs by gamma counting. The format is ADME, organism-based. As to conditions: in vivo; call rule not given here.
Series [4] in a line: Ratio of drug level in tumor to blood in athymic NCr mouse xenografted with human OVCAR-3 cells at 180 uCi, ip administered 9 days after tumor implantation as six fractionated doses every 4 days measured after 24 hrs by gamma counting. Type of series: ADME, organism-based. The conditions noted are these: tumour. (In general: Xenograft models place foreign cells or tissue in a host animal.)

A short description of series [5]: Chemical stability in RPMI-1640 serum-free medium assessed as compound hydrolysis at 12.2 uCi after 24 hrs by HPLC analysis. The format is physicochemical. As to conditions: read-out: Activity.
Series [6] in a line: Biodistribution in […] in athymic NCr mouse xenografted with human OVCAR-3 cells at 45 uCi, ip after 72 hrs by gamma counting. The conditions noted are these: in vivo. The format is ADME, organism-based. In outline: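 Athymic NCr-nu/nu mice with ip OVCAR-3; 45 μCi given ip without prior SSKI. Whole-body planar imaging at 72 h with region-of-interest analysis as percent of whole-body activity; peritoneal lavage cells and ascites counted.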

The nature of series [7]: Ratio of drug level in tumor to spleen in athymic NCr mouse xenografted with human OVCAR-3 cells at 180 uCi, ip administered 9 days after tumor implantation as six fractionated doses every 4 days measured after 72 hrs by gamma counting. The format is ADME, organism-based. As to conditions: in vivo.
The target in series [8] is T1, Sex hormone-binding globulin (Oryctolagus cuniculus, UniProt P15196).
T1 sequence (P15196 whole entry): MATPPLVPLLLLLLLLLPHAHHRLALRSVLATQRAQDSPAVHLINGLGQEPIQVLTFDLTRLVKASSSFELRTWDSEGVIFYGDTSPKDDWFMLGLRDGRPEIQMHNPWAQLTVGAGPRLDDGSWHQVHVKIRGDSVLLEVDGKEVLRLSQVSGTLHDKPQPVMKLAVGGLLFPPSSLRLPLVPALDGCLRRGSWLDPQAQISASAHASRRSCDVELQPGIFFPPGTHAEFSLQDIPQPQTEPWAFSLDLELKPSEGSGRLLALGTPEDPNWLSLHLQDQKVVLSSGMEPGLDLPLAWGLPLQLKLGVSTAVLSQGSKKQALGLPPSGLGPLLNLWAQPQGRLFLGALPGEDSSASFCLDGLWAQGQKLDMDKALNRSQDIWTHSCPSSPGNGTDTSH
The series can be described thus: Binding affinity to rabbit sex hormone binding globulin at 20 uCi after 60 mins by size-exclusion HPLC analysis. Type of series: ADME. As to conditions: 1 h. In outline:
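Radioligand incubated 60 min with purified human SHBG or with human, rabbit or mouse serum. Size-exclusion HPLC (TSK3000): 0.1 M potassium phosphate/0.1 M Na2SO4 1:1 pH 6.8 for 20 min, then 0–40% CH3CN over 20 min, held 30 min, 0.7 mL/min.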
(In general: Size exclusion chromatography separates by hydrodynamic size, large species first.)

With `C[C@]12CCC(=O)C[C@@H]1CC[C@@H]1[C@@H]2CC[C@]2(C)[C@@H](OC(=O)CCC(=O)O[C@H]3C[C@H](n4cc([125I])c(=O)[nH]c4=O)O[C@@H]3CO)CC[C@@H]12`, the Bmax in series [1] came to 1.4 ×10⁻⁶ pmol. Besides, the t1/2 in series [2] stood at 5.7 h. In addition, the Ratio is listed as 79.1 in series [3], 64.7 in series [4] and 11.9 in series [7]. In addition, in series [5], the degraded at 24 h, 12.2 uCi was determined as 30%. Besides, in series [6], the Drug uptake is 3.4%.
Consider `C[C@]12CCC(=O)C[C@@H]1CC[C@@H]1[C@@H]2CC[C@]2(C)[C@@H](OC(=O)CCC(=O)O[C@H]3C[C@H](n4cc([125I])c(=O)[nH]c4=O)O[C@@H]3COP(=O)(O)O)CC[C@@H]12`, for which the result in series [8] was Active.
